Measured values: paper PMC6857568 (Molecular Biology of the Cell, 2019)

Assays:
[1] = tested on: taxol-stabilized Atto647N-labeled microtubules; test: Microtubule-binding by TIRF microscopy on taxol-stabilized microtubules; design: species or system pig
[2] = tested on: dynamic Alexa 647–labeled microtubules; test: Bundling of dynamic microtubules; format: biochemical, pig; settings: 50 or 100 nM starPEG-(KA7)4-TAMRA; 50 nM starPEG-(DA7)4-TAMRA; 35°C
How it was run: (§1)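 Dynamic assay: biotinylated GMP-CPP pig tubulin seeds were bound to anti-biotin antibody, then given 14 µM Alexa 647 tubulin with 1 mM GTP, methylcellulose, casein and oxygen scavenger in PIPES pH 6.8. Peptide was present at the stated concentrations, at 35°C for up to 30 min. Dual-color time-lapse was one frame per 3 s; kymographs were analyzed manually.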

[3] = tested on: depolymerizing microtubule plus ends / intersecting microtubules; test: Outcome of depolymerizing plus end crossing an intersecting microtubule; format: biochemical, pig; settings: for pulling events (in words): 50 or 100 nM (starPEG-(KA7)4-TAMRA); for pick-up of tubulin aggregates tracking depolymerizing plus ends: dynamic microtubule assay
How it was run: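 Peptide was present in the dynamic-seed assay (14 µM Alexa 647 tubulin, GTP, 35°C). Dual-color time-lapse ran at one frame per 3 s. Peptide intensity at a crossing was the background-corrected integrated intensity of a five-pixel circle, taken in the frame where the depolymerizing plus end crossed the intersecting microtubule. Multiple-peak Gaussian fitting was used.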

[4] = tested on: dynamic Alexa 647–labeled microtubules; test: Microtubule dynamics; format: biochemical, pig; settings: vs MOCK
[5] = tested on: Alexa 647–labeled tubulin; test: Spontaneous microtubule nucleation assay; format: biochemical, pig; settings: 100 nM, 5 min, 35°C; for microtubules nucleated de novo: ± SD, MOCK 0.6 ± 0.4
[6] = tested on: rat kinesin-1 (rKin430-GFP); test: Kinesin-1 stepping; format: biochemical; settings: 5 and 25 nM
How it was run: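 GFP-tagged truncated rat kinesin-1 (1–430) ran on antibody-bound taxol microtubules with 1 mM ATP and peptide, at 25°C. Movies were 5 min at 100-ms exposure (488 nm), with a peptide snapshot beforehand. Landing rate, velocity, dwell time and run length were scored manually from kymographs. Gaussian and log-normal fits were applied; half-maxima of cumulative plots were reported.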

[7] = tested on: depolymerizing microtubule plus ends / intersecting microtubules; test: Bending forces of pulled microtubules during pulling events; format: biochemical, pig; settings: beam equation, deflection angle ≤30°, corrected force, mean ± SD, N = 11
[8] = tested on: dynamic Alexa 647–labeled microtubules; test: Tracking of microtubule ends on dynamic microtubules; format: biochemical, pig
How it was run: as §1

[9] = tested on: taxol-stabilized ATTO 647N-labeled microtubules; test: Single-molecule diffusion and track-switching on the microtubule lattice; format: binding, pig
How it was run: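 Peptide at 1 nM was imaged on taxol microtubules at 25°C in BRB80. Recordings were 5-min continuous streams at 100-ms exposure (532 nm). Single molecules were tracked automatically (minimum 5 frames, maximum 3-frame break) and checked against kymographs. D came from MSD linear regression and from a covariance-based estimator weighted by trajectory length.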

[10] = tested on: overlaps of taxol-stabilized microtubules; test: Accumulation in overlaps of taxol-stabilized microtubules; format: binding, pig
[11] = tested on: subtilisin-treated GMP-CPP/taxol double-stabilized microtubules; test: Binding to subtilisin-treated; design: species or system pig; settings: C-termini removed
How it was run: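 GMP-CPP microtubules were digested with 200 µg/ml subtilisin A in BRB80 plus 10 µM taxol for 1 h at 30°C, then stopped with 10 mM PMSF. Digestion was checked by SDS-PAGE. Brightly labeled (1:4) digested and dimly labeled (1:20) undigested microtubules shared one channel. Peptide binding was imaged by TIRF at 25°C in the stabilized-microtubule buffer.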

[12] = biological target: Atto647N-labeled microtubules of pig brain tubulin (pig) (UniProt Q2XVP4); test: TIRF microscopy binding assay
[13] = average, n = 19 tracking events, 35°C

## starPEG-(DA7)4-TAMRA
[1]; high nanomolar concentrations (i.e., >250 nM), charge-inverted control
  microtubule binding: does not show any microtubule binding
[2]
  microtubule bundling: not in the presence of 50 nM starPEG-(DA7)4-TAMRA
[3]
  pulling events (in words): none
  pick-up of tubulin aggregates tracking depolymerizing plus ends: not evident
[4]; 50 nM
  effect on microtubule dynamics (in words): do not change microtubule dynamics compared with MOCK control
[5]
  microtubules nucleated de novo: 0.8 ± 1.0 MT per minute and field of view

## starPEG-(KA7)4-TAMRA
[6]
  effect on kinesin-1 dwell time (in words): does not significantly affect the motor’s average dwell time
  effect on kinesin-1 landing rate (in words): significantly decreases the landing rate of kinesin-1 in a concentration-dependent manner
  effect on kinesin-1 run length (in words): nor the average motor run length
  effect on kinesin-1 velocity (in words): slightly increased
[1]; taxol-stabilized microtubules, BRB80, 25°C
  saturation of microtubule binding: ~200 nM
[2]
  microtubule bundling: pronounced microtubule bundling
[3]
  pulling events (in words): frequent pulling events
  pick-up of tubulin aggregates tracking depolymerizing plus ends: eventually picked up surface-associated tubulin aggregates that started to diffuse along the microtubule lattice and tracked depolymerizing plus ends
[7]
  bending force during pulling events (mean): 4.2 ± 2.7 pN
[8]; after rescue event
  tracking of growing microtubule plus end: unable to track the growing microtubule plus end
[8]; [13]
  microtubule shortening during tracked depolymerization events: ~60%
  microtubule-bound intensity lost during one depolymerization event: ~30%
[8]; dynamic microtubules
  minus-end tracking: could not observe any minus-end-tracking event
[8]; normalized intensity / normalized length
  concentration on remaining microtubule lattice by end-tracking: about twofold
[9]; 25°C, BRB80
  diffusion coefficient (overall): ~0.3 µm^2s^–1
[9]; mean square displacement, linear regression, mean ± SEM, N = 998, 1 nM, 25°C, BRB80
  diffusion coefficient D (MSD): 0.33 ± 0.04 µm^2s^–1
[9]; single molecules, taxol-stabilized microtubules
  track-switching at microtubule intersections: able to switch their microtubule track at microtubule–microtubule intersections
[10]; low density (5 nM)
  accumulation in microtubule overlaps (in words): preferentially binds to or accumulates in overlaps of taxol-stabilized microtubules
[10]; near a half-saturating concentration (25 nM)
  accumulation in microtubule overlaps (in words): this effect is lost
[11]
  effect of subtilisin protease treatment on microtubule binding: completely abolishes microtubule binding
[4]; 50 and 100 nM
  effect on rescue frequency (in words): 100 nM but not 50 nM starPEG-(KA7)4-TAMRA significantly reduces the rescue frequency
[4]; 50 or 100 nM
  effect on growth velocity (in words): increases the growth velocity significantly
[5]
  microtubule nucleation (in words): robust nucleation is evident
  microtubules nucleated de novo: 9 ± 2.5 MT per minute and field of view

## starPEG-(KA7)4-TAMRA (designed binder)
[12]
  Kd: 30 nM
  concentration at which saturation is reached: 200 nM
